Drawing on ChEMBL document CHEMBL4038277, “Design, synthesis and biological evaluation of 7-methylimidazo[1,5-a]pyrazin-8(7H)-one derivatives as BRD4 inhibitors” (Bioorg Med Chem, 2017), this text covers IC50 and Ki for 14 compounds.

Assay [1] deals with T1, Bromodomain-containing protein 4 (Homo sapiens, UniProt O60885). Nature of the assay: Inhibition of BRD4-BD1 (44 to 168 residues) (unknown origin) using histone H4 peptide as substrate preincubated for 15 mins followed by addition of substrate measured after 60 mins by AlphaScreen assay. In general terms: Alpha assays give light when donor and acceptor beads are brought close together.

The next assay has as its system K562. Nature of the assay: Antiproliferative activity against BRD4-independent human K562 cells after 72 hrs by CCK8 assay. Type of assay: functional, cell-based. The following applies: K562, 72 h. The procedure, abridged: (§1)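 Cells seeded at 1 × 10^4 per well in 100 µL IMDM with 20% FBS. After 12 h, triple-diluted compound series added in 50 µL. Read 72 h after seeding: CCK-8 reagent added, 4 h at 37 °C, absorbance at 450 nm, blank-corrected relative to untreated control. IC50 fitted from the curve. Means ± SD from three independent experiments.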
A general note: Formazan colour is commonly taken as a measure of viable cells.

Assay [2] concerns the target T1, Bromodomain-containing protein 4. Nature of the assay: Inhibition of BRD4-BD2 (333 to 460 residues) (unknown origin) using histone H4 peptide as substrate preincubated for 15 mins followed by addition of substrate measured after 60 mins by AlphaScreen assay.
Another assay relates to HL-60. Nature of the assay: Antiproliferative activity against BRD4-sensitive human HL60 cells after 72 hrs by CCK8 assay. Type of assay: functional, cell-based. The settings on record: HL-60, 72 h. In short, it runs like this:
as §1

The next assay concerns MV4-11. Nature of the assay: Antiproliferative activity against BRD4-sensitive human MV411 cells after 72 hrs by CCK8 assay. Format: functional, cell-based. The following applies: MV4-11, 72 h. The procedure, abridged: as §1
The target in assay [3] is T1, Bromodomain-containing protein 4. Nature of the assay: Inhibition of recombinant human His-tagged BRD4-BD1 expressed in bacteria using biotinylated H4-tetraacetyl peptide as substrate after 20 mins by AlphaScreen assay.

Molecules are shown by their SMILES. pIC50, pKi: −log10 of the molar value. A value given as a limit tells only on which side of the number the result lay.

As a reminder, the pIC50 is −log10 of the IC50, conventionally taken in molar units. Higher therefore signals a low IC50. As to `Cn1cc(-c2cc(S(C)(=O)=O)ccc2Oc2cccc(NCc3ccc(C#N)cc3)c2)n2cncc2c1=O`, the pIC50 in assay [1] was 6.46; in the assay on K562, less than 5.00; in assay [2], 6.74; in the assay with HL-60, 5.21; in the assay on MV4-11 it was 5.38.

For `CCS(=O)(=O)c1ccc(Oc2ccc(F)cc2)c(-c2cn(C)c(=O)c3cncn23)c1`, the pIC50 was 6.70 in assay [1]; less than 5.00 in the assay with K562; 6.66 in assay [2]; 6.03 with HL-60; 6.11 in the assay with MV4-11.

As to `CCS(=O)(=O)c1ccc(Oc2cccc(NS(=O)(=O)c3cccs3)c2)c(-c2cn(C)c(=O)c3cncn23)c1`, the negative logarithm of the IC50 (pIC50) in assay [1] was 6.41; in assay [2] it was 6.55.

On to `CC(=O)Nc1ccc(CNc2cccc(Oc3ccc(S(C)(=O)=O)cc3-c3cn(C)c(=O)c4cncn34)c2)cc1`, for which the pIC50 is 6.42 in assay [1] and 6.74 in assay [2].

A word on the pKi: it is the negative decadic logarithm of the Ki, by convention in mol/L. As for `CCS(=O)(=O)Nc1ccc(Oc2ccc(F)cc2F)c(-c2cn(C)c(=O)c3[nH]ccc23)c1` [MIVEBRESIB], the pIC50 is 7.13 in assay [1]; less than 5.00 in the assay with K562; 7.16 in assay [2]; 7.05 with HL-60; 7.15 with MV4-11. Besides, the pKi in assay [3] was 7.82.

As to `COc1cccc(CNc2cccc(Oc3ccc(S(C)(=O)=O)cc3-c3cn(C)c(=O)c4cncn34)c2)c1`, the pIC50 in assay [1] is 6.37; in the assay with K562, less than 5.00; in assay [2] it was 6.72; with HL-60, 5.82; in the assay with MV4-11 it was 5.94.

In the case of `CCS(=O)(=O)c1ccc(Oc2ccc(F)cc2F)c(-c2cn(C)c(=O)c3cncn23)c1`, the negative logarithm of the IC50 (pIC50) in assay [1] is 6.62; in the assay with K562, less than 5.00; in assay [2], 6.59; with HL-60, 6.21; in the assay on MV4-11 it was 6.39.

As for `CCS(=O)(=O)c1ccc(Oc2cccc(NS(=O)(=O)c3ccc(OC)cc3)c2)c(-c2cn(C)c(=O)c3cncn23)c1`, the results for the negative-log IC50 (pIC50) in assay [1] and in assay [2] were 6.70 and 6.85, respectively.

Regarding `CCS(=O)(=O)c1ccc(Oc2cccc(NCc3ccc(NC(C)=O)cc3)c2)c(-c2cn(C)c(=O)c3cncn23)c1`, the pIC50 in assay [1] is 6.89; in the assay with K562, less than 5.00; in assay [2], 7.40; in the assay with HL-60, 5.54; with MV4-11, 6.77.

Turning to `Cn1cc(-c2cc(S(C)(=O)=O)ccc2Oc2cccc(NCc3ccc(F)cc3)c2)n2cncc2c1=O`, the negative logarithm of the IC50 (pIC50) in assay [1] is 6.17; with K562 it was less than 5.00; in assay [2], 6.49; with HL-60, 5.85; in the assay on MV4-11 it was 6.02.

In the case of `CCS(=O)(=O)c1ccc(Oc2cccc(NCc3ccc(C#N)cc3)c2)c(-c2cn(C)c(=O)c3cncn23)c1`, the pIC50 in assay [1] is 6.89; in the assay on K562, less than 5.00; in assay [2], 7.12; with HL-60, 6.24; with MV4-11 it was 6.74.

`CCS(=O)(=O)c1ccc(Oc2cccc(NS(=O)(=O)c3ccccc3F)c2)c(-c2cn(C)c(=O)c3cncn23)c1`: the results for the negative logarithm of the IC50 (pIC50) in assay [1] and in assay [2] were 6.62 and 6.77, respectively.

Regarding `Cn1cc(-c2cc(S(C)(=O)=O)ccc2Oc2ccc(F)cc2F)n2cncc2c1=O`, the negative-log IC50 (pIC50) is 6.28 in assay [1]; less than 5.00 in the assay on K562; 6.24 in assay [2]; 5.54 in the assay on HL-60; 5.73 in the assay on MV4-11.

For `Cc1sc2c(c1C)C(c1ccc(Cl)cc1)=N[C@@H](CC(=O)OC(C)(C)C)c1nnc(C)n1-2`, the negative logarithm of the IC50 (pIC50) with K562 was 5.04; in the assay with HL-60 it was 6.96; in the assay on MV4-11, 7.10.
